Experimental data published in ChEMBL document CHEMBL4190389, “Synthesis and activity of di- or trisubstituted N-(phenoxyalkyl)- or N-{2-[2-(phenoxy)ethoxy]ethyl}piperazine derivatives on the central nervous system” (Bioorg Med Chem Lett, 2018).
Each block holds one compound with its values, some of them ahead of it. The source made the active and inactive calls. The calls are words filed in the database; no cut-off is given here.

Assays:
[1] = target: T1, 5-hydroxytryptamine receptor 7 (Homo sapiens, UniProt P34969); test: Antagonist activity at human 5-HT7 receptor expressed in CHO-K1 cells assessed as decrease in serotonin-induced cAMP level after 1 hr by TR-FRET assay relative to control; assay type: functional, cell-based
T1 sequence (P34969 whole entry): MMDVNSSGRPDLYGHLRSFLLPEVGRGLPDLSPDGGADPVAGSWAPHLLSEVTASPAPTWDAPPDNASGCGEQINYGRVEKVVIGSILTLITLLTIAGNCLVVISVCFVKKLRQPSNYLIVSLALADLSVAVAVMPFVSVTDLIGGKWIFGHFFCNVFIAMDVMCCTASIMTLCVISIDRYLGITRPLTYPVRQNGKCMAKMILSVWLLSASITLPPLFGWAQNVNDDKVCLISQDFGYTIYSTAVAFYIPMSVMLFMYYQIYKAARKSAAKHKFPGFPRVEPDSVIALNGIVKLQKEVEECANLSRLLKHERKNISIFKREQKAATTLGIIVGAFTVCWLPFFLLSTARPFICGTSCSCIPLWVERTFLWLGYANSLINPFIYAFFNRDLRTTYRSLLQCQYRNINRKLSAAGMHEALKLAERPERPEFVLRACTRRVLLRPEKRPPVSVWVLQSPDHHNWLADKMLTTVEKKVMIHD

[2] = target: T1, 5-hydroxytryptamine receptor 7; test: Agonist activity at human 5-HT7 receptor expressed in CHO-K1 cells assessed as increase in serotonin-induced cAMP level after 1 hr by TR-FRET assay relative to serotonin; assay type: functional, cell-based
[3] = target: T2, D(2) dopamine receptor (Homo sapiens, UniProt P14416); test: Agonist activity at human D2 receptor expressed in CHO-K1 cells co-expressing Galphaqi5 assessed as increase apomorphine-induced calcium mobilization measured for 30 secs by aequorin-derived luminescence assay relative to apomorphine; assay type: functional, cell-based
T2 sequence (P14416 whole entry): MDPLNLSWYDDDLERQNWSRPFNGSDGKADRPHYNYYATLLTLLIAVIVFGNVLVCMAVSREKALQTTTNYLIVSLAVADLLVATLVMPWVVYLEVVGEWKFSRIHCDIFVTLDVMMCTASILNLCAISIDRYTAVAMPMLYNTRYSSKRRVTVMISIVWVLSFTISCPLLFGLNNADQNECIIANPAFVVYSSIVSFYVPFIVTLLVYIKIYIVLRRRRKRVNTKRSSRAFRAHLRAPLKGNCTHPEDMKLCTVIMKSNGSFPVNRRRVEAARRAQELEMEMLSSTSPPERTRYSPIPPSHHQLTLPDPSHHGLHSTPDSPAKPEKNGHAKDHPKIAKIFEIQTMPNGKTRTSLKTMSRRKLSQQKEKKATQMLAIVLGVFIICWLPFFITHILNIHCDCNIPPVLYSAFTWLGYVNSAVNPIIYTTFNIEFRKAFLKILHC

[4] = target: T1, 5-hydroxytryptamine receptor 7; test: biochemical; assay type: cell-based, CHO
[5] = target: T3, 5-hydroxytryptamine receptor 1A (Homo sapiens) (UniProt P08908); test: (§1) Antagonist activity at human 5-HT1A receptor expressed in CHO-K1 cells co-expressing Galpha16 assessed as decrease in serotonin calcium mobilization preincubated for 25 mins followed by serotonin challenge measured for 30 secs by aequorin-derived luminescence assay; assay type: functional, cell-based
T3 sequence (whole entry): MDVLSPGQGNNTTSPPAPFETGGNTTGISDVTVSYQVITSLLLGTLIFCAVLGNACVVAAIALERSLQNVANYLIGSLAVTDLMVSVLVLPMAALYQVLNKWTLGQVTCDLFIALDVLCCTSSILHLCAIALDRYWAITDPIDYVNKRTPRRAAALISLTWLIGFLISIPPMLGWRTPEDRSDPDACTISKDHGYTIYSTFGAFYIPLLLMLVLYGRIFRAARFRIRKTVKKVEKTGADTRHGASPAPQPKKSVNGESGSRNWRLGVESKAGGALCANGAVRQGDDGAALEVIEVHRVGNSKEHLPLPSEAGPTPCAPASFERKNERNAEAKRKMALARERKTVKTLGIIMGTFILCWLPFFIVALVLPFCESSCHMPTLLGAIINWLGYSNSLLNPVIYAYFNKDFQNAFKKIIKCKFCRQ

[6] = target: T4, 5-hydroxytryptamine receptor 1A (Homo sapiens, UniProt P08908); test: as §1; assay type: functional, cell-based
T4 sequence (P08908 whole entry): T3 sequence (whole entry)

[7] = test system: Mus musculus; test: Toxicity in Albino Swiss CD-1 mouse assessed as effect on locomotory activity at 1.25 to 5 mg/kg, ip administered for 30 mins prior to test measured for 1 min; assay type: organism-based; settings: in vivo
[8] = target: T5, 5-hydroxytryptamine receptor 2A (Homo sapiens, UniProt P28223); test: Antagonist activity at human 5-HT2A receptor expressed in CHO-K1 cells co-expressing Galpha16 assessed as decrease in serotonin calcium mobilization preincubated for 30 mins followed by serotonin challenge measured for 30 secs by aequorin-derived luminescence assay; assay type: functional, cell-based
T5 sequence (P28223 whole entry): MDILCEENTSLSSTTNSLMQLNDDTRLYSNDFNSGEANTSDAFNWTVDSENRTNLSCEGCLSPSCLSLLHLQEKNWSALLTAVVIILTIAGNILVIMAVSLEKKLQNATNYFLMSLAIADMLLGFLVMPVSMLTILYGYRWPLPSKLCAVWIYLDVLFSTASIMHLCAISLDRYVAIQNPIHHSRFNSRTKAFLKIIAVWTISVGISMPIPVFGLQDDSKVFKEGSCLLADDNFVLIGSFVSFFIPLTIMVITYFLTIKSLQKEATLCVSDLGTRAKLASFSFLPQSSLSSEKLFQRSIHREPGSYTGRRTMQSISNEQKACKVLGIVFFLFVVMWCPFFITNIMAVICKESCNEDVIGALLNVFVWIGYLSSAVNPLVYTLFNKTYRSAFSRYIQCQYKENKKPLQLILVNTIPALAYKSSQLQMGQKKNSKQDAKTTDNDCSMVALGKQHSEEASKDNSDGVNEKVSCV

[9] = target: T6, Alpha-1A adrenergic receptor (Homo sapiens, UniProt P35348); test: Displacement of [3H]prazosin from recombinant human alpha1 adrenoceptor expressed in CHO cell membranes after 30 mins by liquid scintillation counting method
T6 sequence (P35348 whole entry): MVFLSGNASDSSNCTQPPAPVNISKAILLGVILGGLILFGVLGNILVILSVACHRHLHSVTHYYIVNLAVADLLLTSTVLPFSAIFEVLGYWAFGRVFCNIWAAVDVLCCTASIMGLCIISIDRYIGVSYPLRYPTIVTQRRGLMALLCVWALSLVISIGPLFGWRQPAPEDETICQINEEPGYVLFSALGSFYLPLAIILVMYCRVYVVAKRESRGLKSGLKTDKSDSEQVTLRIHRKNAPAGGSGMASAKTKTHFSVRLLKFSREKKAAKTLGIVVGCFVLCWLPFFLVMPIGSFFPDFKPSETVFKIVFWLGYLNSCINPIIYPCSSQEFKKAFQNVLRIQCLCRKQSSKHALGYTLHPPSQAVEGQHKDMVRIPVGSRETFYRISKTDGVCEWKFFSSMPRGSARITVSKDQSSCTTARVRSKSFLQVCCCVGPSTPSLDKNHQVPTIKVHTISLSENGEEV

[10] = target: T3, 5-hydroxytryptamine receptor 1A (Homo sapiens); test: Agonist activity at human 5-HT1A receptor expressed in CHO-K1 cells co-expressing Galpha16 assessed as increase in calcium mobilization measured for 30 secs by aequorin-derived luminescence assay relative to serotonin; assay type: functional, cell-based
[11] = target: T4, 5-hydroxytryptamine receptor 1A; test: Displacement of [3H]8-OH-DPAT from recombinant human 5-HT1A receptor expressed in HEK293 cell membranes after 60 mins by liquid scintillation counting method
[12] = target: T1, 5-hydroxytryptamine receptor 7; test: Antagonist activity at human 5-HT7 receptor expressed in CHO-K1 cells assessed as decrease in serotonin-induced cAMP level after 1 hr by TR-FRET assay; assay type: functional, cell-based
[13] = test system: Mus musculus; test: Antidepressant-like activity in Albino Swiss CD-1 mouse assessed as immobility time at 20 mg/kg, ip administered 30 mins prior to test measured for last 4 mins of 6 mins observation by forced swim test (reference value: 153.9 to 201.9 secs); assay type: functional
[14] = target: T3, 5-hydroxytryptamine receptor 1A (Homo sapiens); test: Antagonist activity at human 5-HT1A receptor expressed in CHO-K1 cells co-expressing Galpha16 assessed as decrease in serotonin-induced calcium mobilization preincubated for 25 mins followed by serotonin challenge measured for 30 secs by aequorin-derived luminescence assay relative to control; assay type: functional, cell-based
[15] = target: T5, 5-hydroxytryptamine receptor 2A; test: biochemical; assay type: cell-based, HEK293
[16] = target: T2, D(2) dopamine receptor; test: Antagonist activity at human D2 receptor expressed in CHO-K1 cells co-expressing Galphaqi5 assessed as decrease in apomorphine-induced calcium mobilization preincubated for 30 mins followed by apomorphine challenge measured for 30 secs by aequorin-derived luminescence assay; assay type: functional, cell-based
[17] = test system: Mus musculus; test: Antidepressant-like activity in Albino Swiss CD-1 mouse assessed as immobility time at 5 mg/kg, ip administered 30 mins prior to test measured for last 4 mins of 6 mins observation by forced swim test (reference value: 153.9 to 201.9 secs); assay type: functional
[18] = test system: Mus musculus; test: Toxicity in Albino Swiss CD-1 mouse assessed as death at 30 mg/kg, ip; assay type: organism-based; settings: in vivo
Method in brief: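 Deaths counted in mice during maximal electroshock (MES) seizure testing after i.p. dosing, 6 mice per dose (3 or 1 at some top doses); recorded as number dead/number tested alongside protection and rotarod motor impairment (10 rpm); untreated control group included.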

[19] = target: 5-hydroxytryptamine receptor 6 (Homo sapiens, UniProt P50406); test: Displacement of [3H]LSD from recombinant human 5-HT6 receptor expressed in CHO cells cell membranes after 60 mins by liquid scintillation counting method
5-hydroxytryptamine receptor 6, sequence (P50406 whole entry): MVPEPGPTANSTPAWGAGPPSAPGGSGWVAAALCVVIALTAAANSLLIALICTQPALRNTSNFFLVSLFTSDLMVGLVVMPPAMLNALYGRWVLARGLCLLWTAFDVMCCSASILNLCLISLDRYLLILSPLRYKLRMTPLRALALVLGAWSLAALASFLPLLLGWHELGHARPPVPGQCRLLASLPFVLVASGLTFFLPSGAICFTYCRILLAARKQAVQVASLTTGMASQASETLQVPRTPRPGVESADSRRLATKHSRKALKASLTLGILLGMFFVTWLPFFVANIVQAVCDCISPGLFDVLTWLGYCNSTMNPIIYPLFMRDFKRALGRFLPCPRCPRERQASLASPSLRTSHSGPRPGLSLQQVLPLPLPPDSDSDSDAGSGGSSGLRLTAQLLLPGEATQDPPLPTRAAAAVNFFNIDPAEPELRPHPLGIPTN

[20] = test system: Mus musculus; test: Anxiolytic-like activity in Albino Swiss CD-1 mouse assessed as increase in number of punished crossings at 2.5 to 5 mg/kg, ip administered for 30 mins prior to test measured for 1 min by four-plate test; assay type: functional, organism-based
Method in brief: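 Four-plate test in mice, i.p., 30 min before test; vehicle 0.9% NaCl; doses 1.25–10 mg/kg; number of punished crossings counted; mean ± SEM, n = 8–10 mice per group; ANOVA F statistics.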

[21] = target: T2, D(2) dopamine receptor; test: Displacement of [3H]methylspiperonee from recombinant human D2 receptor expressed in HEK293 cells cell membranes after 60 mins by liquid scintillation counting method
[22] = test system: Mus musculus; test: Antidepressant-like activity in Albino Swiss CD-1 mouse assessed as immobility time at 10 mg/kg, ip administered 30 mins prior to test measured for last 4 mins of 6 mins observation by forced swim test (reference value: 153.9 to 201.9 secs); assay type: functional

Emax [1]: -1%
Emax [2]: -1%
Compound: CC1CCN(CC[C@H]2CCCN2S(=O)(=O)c2cccc(O)c2)CC1

Compound: COc1ccccc1N1CCN(CCOCCOc2cc(C)cc(C)c2C)CC1.Cl.Cl
Emax [3]: 1%
Ki [4]: 0.089 µM
Kb [5]: 0.0923 µM
IC50 [6]: 0.376 µM
Emax [1]: 11%
Activity [7]: Non-Toxic
IC50 [8]: 4.01 µM
Ki [9]: 0.014 µM
Emax [10]: 5%
Ki [11]: 0.032 µM
IC50 [12]: 2.34 µM
Kb [12]: 0.995 µM
Time [13]: 156.1 s
Emax [14]: 4%
Ki [15]: 0.159 µM
IC50 [16]: 0.0785 µM
Kb [16]: 0.0234 µM
Time [17]: 165.6 s
Emax [2]: 9%
Activity [18]: Non-Toxic
Ki [19]: 1.54 µM
Activity [20]: Active
Ki [21]: 0.162 µM
Time [22]: 141.9 s
